Test results from ChEMBL document CHEMBL5230083, “Novel 2, 5-diketopiperazine derivatives as potent selective histone deacetylase 6 inhibitors: Rational design, synthesis and antiproliferative activity” (Eur J Med Chem, 2020).

How the values were obtained:
SF-539 = assay: Antiproliferative activity against human SF-539 cells assessed as cell growth at 10 uM incubated for 48 hrs by SRB assay relative to control; type: functional; conditions: read-out: Activity
Procedure, shortened: (§1)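 Single-concentration screen at 10 μM run by NCI on its NCI-60 human tumour panel (blood, lung, colon, CNS, melanoma, ovary, kidney, prostate, breast), following the NCI-60 published methodology. Read-out is growth percent relative to untreated cells.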

NCI-H522 = assay: Antiproliferative activity against human NCI-H522 cells assessed as cell growth at 10 uM incubated for 48 hrs by SRB assay relative to control; type: functional; conditions: read-out: Activity; procedure, shortened: as §1
UACC-257 = assay: Antiproliferative activity against human UACC-257 cells assessed as cell growth at 10 uM incubated for 48 hrs by SRB assay relative to control; type: functional; conditions: read-out: Activity
Procedure, shortened: (§2)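 NCI-60 single-dose screen: compounds tested at 10 μM, and growth percent of each cell line calculated. The full method follows the NCI DTP protocol.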

DU-145 = assay: Antiproliferative activity against human DU-145 cells assessed as cell growth at 10 uM incubated for 48 hrs by SRB assay relative to control; type: functional; conditions: read-out: Activity; procedure, shortened: as §1
TK-10 = assay: Antiproliferative activity against human TK-10 cells assessed as cell growth at 10 uM incubated for 48 hrs by SRB assay relative to control; type: functional; conditions: read-out: Activity; procedure, shortened: as §2
PC-3 = assay: Antiproliferative activity against human PC-3 cells assessed as cell growth at 10 uM incubated for 48 hrs by SRB assay relative to control; type: functional; conditions: read-out: Activity; procedure, shortened: as §1
SF-295 = assay: Antiproliferative activity against human SF-295 cells assessed as cell growth at 10 uM incubated for 48 hrs by SRB assay relative to control; type: functional; conditions: read-out: Activity; procedure, shortened: as §1
T47D = assay: Antiproliferative activity against human T47D cells assessed as cell growth at 10 uM incubated for 48 hrs by SRB assay relative to control; type: functional; conditions: read-out: Activity; procedure, shortened: as §2
UO-31 = assay: Antiproliferative activity against human UO-31 cells assessed as cell growth at 10 uM incubated for 48 hrs by SRB assay relative to control; type: functional; conditions: read-out: Activity; procedure, shortened: as §2
LOX IMVI = assay: Antiproliferative activity against human LOX IMVI cells assessed as cell growth at 10 uM incubated for 48 hrs by SRB assay relative to control; type: functional; conditions: read-out: Activity; procedure, shortened: as §1
RPMI-8226 = assay: cells; type: functional, cell-based; conditions: Homo sapiens, RPMI-8226, 72 h
KM12 = assay: Antiproliferative activity against human KM12 cells assessed as cell growth at 10 uM incubated for 48 hrs by SRB assay relative to control; type: functional; conditions: read-out: Activity; procedure, shortened: as §1
A549 = assay: Antiproliferative activity against human A549 cells assessed as cell growth at 10 uM incubated for 48 hrs by SRB assay relative to control; type: functional; conditions: read-out: Activity; procedure, shortened: as §1
HT-29 = assay: Antiproliferative activity against human HT-29 cells assessed as cell growth at 10 uM incubated for 48 hrs by SRB assay relative to control; type: functional; conditions: read-out: Activity; procedure, shortened: as §1
HOP-92 = assay: Antiproliferative activity against human HOP-92 cells assessed as cell growth at 10 uM incubated for 48 hrs by SRB assay relative to control; type: functional; conditions: read-out: Activity; procedure, shortened: as §1
MCF7 = assay: Antiproliferative activity against human MCF7 cells assessed as cell growth at 10 uM incubated for 48 hrs by SRB assay relative to control; type: functional; conditions: read-out: Activity; procedure, shortened: as §1
SNB-19 = assay: Antiproliferative activity against human SNB-19 cells assessed as cell growth at 10 uM incubated for 48 hrs by SRB assay relative to control; type: functional; conditions: read-out: Activity; procedure, shortened: as §2
SR = assay: Antiproliferative activity against human SR cells assessed as cell growth at 10 uM incubated for 48 hrs by SRB assay relative to control; type: functional; conditions: read-out: Activity; procedure, shortened: as §2
SK-MEL-28 = assay: Antiproliferative activity against human SK-MEL-28 cells assessed as cell growth at 10 uM incubated for 48 hrs by SRB assay relative to control; type: functional; conditions: read-out: Activity; procedure, shortened: as §1
HCC 2998 = assay: Antiproliferative activity against human HCC 2998 cells assessed as cell growth at 10 uM incubated for 48 hrs by SRB assay relative to control; type: functional; conditions: read-out: Activity; procedure, shortened: as §1
SNB-75 = assay: Antiproliferative activity against human SNB-75 cells assessed as cell growth at 10 uM incubated for 48 hrs by SRB assay relative to control; type: functional; conditions: read-out: Activity; procedure, shortened: as §2
COLO 205 = assay: Antiproliferative activity against human COLO 205 cells assessed as cell growth at 10 uM incubated for 48 hrs by SRB assay relative to control; type: functional; conditions: read-out: Activity; procedure, shortened: as §1
SK-MEL-5 = assay: Antiproliferative activity against human SK-MEL-5 cells assessed as cell growth at 10 uM incubated for 48 hrs by SRB assay relative to control; type: functional; conditions: read-out: Activity; procedure, shortened: as §2
U-266 = assay: cells; type: functional, cell-based; conditions: Homo sapiens, U-266, 72 h
CAKI-1 = assay: Antiproliferative activity against human CAKI-1 cells assessed as cell growth at 10 uM incubated for 48 hrs by SRB assay relative to control; type: functional; conditions: read-out: Activity; procedure, shortened: as §1
IGROV-1 = assay: Antiproliferative activity against human IGROV-1 cells assessed as cell growth at 10 uM incubated for 48 hrs by SRB assay relative to control; type: functional; conditions: read-out: Activity; procedure, shortened: as §1
M14 = assay: Antiproliferative activity against human M14 cells assessed as cell growth at 10 uM incubated for 48 hrs by SRB assay relative to control; type: functional; conditions: read-out: Activity; procedure, shortened: as §1
SK-MEL-2 = assay: Antiproliferative activity against human SK-MEL-2 cells assessed as cell growth at 10 uM incubated for 48 hrs by SRB assay relative to control; type: functional; conditions: read-out: Activity; procedure, shortened: as §1
HL-60 = assay: Antiproliferative activity against human HL-60 cells assessed as cell growth at 10 uM incubated for 48 hrs by SRB assay relative to control; type: functional; conditions: read-out: Activity; procedure, shortened: as §1
SW-620 = assay: Antiproliferative activity against human SW620 cells assessed as cell growth at 10 uM incubated for 48 hrs by SRB assay relative to control; type: functional; conditions: read-out: Activity; procedure, shortened: as §2
[1] = Cytotoxicity against human HS5 cells assessed as inhibition of cell growth incubated for 72 hrs by alamar blue assay; type: toxicity, cell-based
Procedure, shortened: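 Cells were grown in IMDM with 20% FBS and penicillin/streptomycin at 37 °C in 5% CO2. Drug-treated cells were incubated 72 h. Alamar blue (1 mM solution) was then added for 5–6 h, and fluorescence read at 530/590 nm.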

OVCAR-3 = assay: Antiproliferative activity against human OVCAR-3 cells assessed as cell growth at 10 uM incubated for 48 hrs by SRB assay relative to control; type: functional; conditions: read-out: Activity; procedure, shortened: as §1
MDA-MB-231 = assay: Antiproliferative activity against human MDA-MB-231 cells assessed as cell growth at 10 uM incubated for 48 hrs by SRB assay relative to control; type: functional; conditions: read-out: Activity; procedure, shortened: as §1
U-251 = assay: Antiproliferative activity against human U-251 cells assessed as cell growth at 10 uM incubated for 48 hrs by SRB assay relative to control; type: functional; conditions: read-out: Activity; procedure, shortened: as §2
HCT-15 = assay: Antiproliferative activity against human HCT-15 cells assessed as cell growth at 10 uM incubated for 48 hrs by SRB assay relative to control; type: functional; conditions: read-out: Activity; procedure, shortened: as §1
Malme-3M = assay: Antiproliferative activity against human Malme-3M cells assessed as cell growth at 10 uM incubated for 48 hrs by SRB assay relative to control; type: functional; conditions: read-out: Activity; procedure, shortened: as §1
Hs-578T = assay: Antiproliferative activity against human Hs-578T cells assessed as cell growth at 10 uM incubated for 48 hrs by SRB assay relative to control; type: functional; conditions: read-out: Activity; procedure, shortened: as §1
BT-549 = assay: Antiproliferative activity against human BT-549 cells assessed as cell growth at 10 uM incubated for 48 hrs by SRB assay relative to control; type: functional; conditions: read-out: Activity; procedure, shortened: as §1

SMILES: O=C(NO)c1ccc(CN2CC(=O)N(Cc3ccccc3)[C@H](Cc3ccccc3)C2=O)cc1
- growth at 10 µM (SF-539): 87.3%
- growth at 10 µM (NCI-H522): 69.8%
- growth at 10 µM (UACC-257): 69.3%
- growth at 10 µM (DU-145): 87%
- growth at 10 µM (TK-10): 88.1%
- growth at 10 µM (PC-3): 76.5%
- growth at 10 µM (SF-295): 100%
- growth at 10 µM (T47D): 69.1%
- growth at 10 µM (UO-31): 69.5%
- growth at 10 µM (LOX IMVI): 93.2%
- IC50 (RPMI-8226): 11.7 µM
- growth at 10 µM (KM12): 86.9%
- growth at 10 µM (A549): 95.1%
- growth at 10 µM (HT-29): 87.9%
- growth at 10 µM (HOP-92): 102%
- growth at 10 µM (MCF7): 82.9%
- growth at 10 µM (SNB-19): 85.4%
- growth at 10 µM (SR): 63.5%
- growth at 10 µM (SK-MEL-28): 95.4%
- growth at 10 µM (HCC 2998): 85.9%
- growth at 10 µM (SNB-75): 69.4%
- growth at 10 µM (COLO 205): 89.2%
- growth at 10 µM (SK-MEL-5): 96.7%
- IC50 (U-266): 25.9 µM
- growth at 10 µM (CAKI-1): 96.5%
- growth at 10 µM (IGROV-1): 89%
- growth at 10 µM (M14): 90.4%
- growth at 10 µM (SK-MEL-2): 99.4%
- growth at 10 µM (HL-60): 102%
- growth at 10 µM (SW-620): 94.1%
- IC50 at 72 hrs [1]: > 100 µM
- growth at 10 µM (OVCAR-3): 79.7%
- growth at 10 µM (MDA-MB-231): 95.2%
- growth at 10 µM (U-251): 81.3%
- growth at 10 µM (HCT-15): 74.3%
- growth at 10 µM (Malme-3M): 77.1%
- growth at 10 µM (Hs-578T): 82%
- growth at 10 µM (BT-549): 103%

SMILES: O=C1CN(Cc2ccc(C(=O)NO)cc2)C(=O)[C@@H](Cc2c[nH]c3ccccc23)N1
- growth at 10 µM (SF-539): 107%
- growth at 10 µM (NCI-H522): 96.7%
- growth at 10 µM (UACC-257): 96.1%
- growth at 10 µM (DU-145): 107%
- growth at 10 µM (TK-10): 103%
- growth at 10 µM (PC-3): 97.5%
- growth at 10 µM (SF-295): 105%
- growth at 10 µM (T47D): 87.3%
- growth at 10 µM (UO-31): 91.1%
- growth at 10 µM (LOX IMVI): 106%
- IC50 (RPMI-8226): 33.2 µM
- growth at 10 µM (KM12): 102%
- growth at 10 µM (A549): 96.6%
- growth at 10 µM (HT-29): 104%
- growth at 10 µM (HOP-92): 104%
- growth at 10 µM (MCF7): 96.7%
- growth at 10 µM (SNB-19): 96.8%
- growth at 10 µM (SR): 115%
- growth at 10 µM (SK-MEL-28): 110%
- growth at 10 µM (HCC 2998): 103%
- growth at 10 µM (SNB-75): 94.5%
- growth at 10 µM (COLO 205): 120%
- growth at 10 µM (SK-MEL-5): 108%
- IC50 (U-266): 43.2 µM
- growth at 10 µM (CAKI-1): 93.8%
- growth at 10 µM (IGROV-1): 101%
- growth at 10 µM (M14): 94.2%
- growth at 10 µM (SK-MEL-2): 113%
- growth at 10 µM (HL-60): 126%
- growth at 10 µM (SW-620): 103%
- IC50 at 72 hrs [1]: > 100 µM
- growth at 10 µM (OVCAR-3): 104%
- growth at 10 µM (MDA-MB-231): 107%
- growth at 10 µM (U-251): 96.7%
- growth at 10 µM (HCT-15): 103%
- growth at 10 µM (Malme-3M): 94.6%
- growth at 10 µM (Hs-578T): 104%
- growth at 10 µM (BT-549): 98.2%
